PERK inhibitor: blocks human PERK kinase; Q9NZJ5; CHO PERK-DD fusion, SEAP luminescence translation reporter; inhibition, % at 5.6 µM; 0.17% of 220,000 active;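 active = inhibition above the mean inhibition of all tested compounds plus 3 SD, set separately per screening campaign, cut at about 2.9% in these data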;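 note: PERK kinase domain activated by AP20187 dimerizer at 100 nM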
Target sequence (Q9NZJ5 whole entry, looked up, the tested form may be a part): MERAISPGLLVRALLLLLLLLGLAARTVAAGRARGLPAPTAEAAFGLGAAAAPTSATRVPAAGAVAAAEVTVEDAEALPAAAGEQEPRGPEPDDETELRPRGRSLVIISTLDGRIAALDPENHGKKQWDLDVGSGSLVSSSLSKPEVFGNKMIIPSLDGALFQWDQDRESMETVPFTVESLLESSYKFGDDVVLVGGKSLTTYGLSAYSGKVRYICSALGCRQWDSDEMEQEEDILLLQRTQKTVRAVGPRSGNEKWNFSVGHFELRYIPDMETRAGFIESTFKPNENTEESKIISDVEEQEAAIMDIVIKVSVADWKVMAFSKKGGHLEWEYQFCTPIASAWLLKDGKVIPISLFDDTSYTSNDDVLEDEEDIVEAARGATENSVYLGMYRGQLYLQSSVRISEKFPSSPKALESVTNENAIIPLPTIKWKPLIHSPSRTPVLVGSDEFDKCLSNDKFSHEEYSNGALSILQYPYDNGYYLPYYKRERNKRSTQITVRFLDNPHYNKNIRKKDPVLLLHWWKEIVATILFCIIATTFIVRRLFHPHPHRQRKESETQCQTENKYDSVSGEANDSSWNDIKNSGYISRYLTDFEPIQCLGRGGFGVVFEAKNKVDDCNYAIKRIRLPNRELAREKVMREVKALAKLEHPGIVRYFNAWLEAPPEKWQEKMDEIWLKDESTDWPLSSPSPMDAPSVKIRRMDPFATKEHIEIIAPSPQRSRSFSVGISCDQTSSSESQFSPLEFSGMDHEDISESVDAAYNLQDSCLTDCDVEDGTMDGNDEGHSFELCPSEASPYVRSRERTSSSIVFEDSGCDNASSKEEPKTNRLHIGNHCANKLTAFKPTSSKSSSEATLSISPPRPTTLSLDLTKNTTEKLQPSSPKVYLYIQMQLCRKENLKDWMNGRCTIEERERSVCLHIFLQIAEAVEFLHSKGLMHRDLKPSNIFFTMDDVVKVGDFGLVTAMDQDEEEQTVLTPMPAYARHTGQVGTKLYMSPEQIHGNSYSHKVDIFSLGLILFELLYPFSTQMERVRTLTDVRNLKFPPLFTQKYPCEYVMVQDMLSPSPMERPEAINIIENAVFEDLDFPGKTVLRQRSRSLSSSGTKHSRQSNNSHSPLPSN
Platelet DG rel: modulates dense granule release in human platelets | human platelet-rich plasma, SFLLRN dense granule ATP release, luminescence | inhibition, %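 (compounds screened at 7.5 µM in platelet-rich plasma)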 | 0.22% of 300,000 active | AID 1663;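 active = mean replicate score, as percent of positive control, at or above 50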
STAT3 inh: inhibitors of IL-6 induced STAT3 signaling | U3A cells, IL-6 STAT3-luciferase reporter, luminescence; host cell line lacks STAT1 | inhibition, % at 5.5 µM | 0.89% of 190,000 active | AID 862;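 active = inhibition above the mean inhibition across all screened compounds plus 3 SD, cut at about 44% in these data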
STAT3 activator: STAT3 signaling activation; 0.91% of 190,000 active; activation (% of control), % at 5.6 µM; U3A cells, IL-6 STAT3-luciferase reporter, luminescence; 100% = signal with IL-6 EC80 alone; AID 871;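 active = activation above the screen-wide mean of compound activation plus 3 SD, cut at about 130% in these data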
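Material: human STAT1-deficient U3A cells with stable STAT3-luciferase reporter / Probe or stimulus: IL-6 stimulus at 33 ng/mL final / Schedule: 1 h compound pre-exposure, 6 h IL-6 stimulation, 37 °C / Technique: luminescence / Read-out basis: percent of IL-6-only median luminescence / Control set: IL-6-only high control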
STAT1 blocker: STAT1 signaling inhibition | NIH 3T3 STAT1-luciferase reporter, IFN-gamma, luminescence | inhibition, % at 5.5 µM | 0.35% of 200,000 active | AID 920;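 active = inhibition above a set limit, the mean inhibition across all tested compounds plus 3 SD, cut at about 34% in these data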
Hits are given with their value; n = inactive; x = not tested or not shown. The list is not random: actives were taken first. Their share in the collection is about 1.4%.

SMILES	PERK inhibitor	Platelet DG rel	STAT3 inh	STAT3 activator	STAT1 blocker
CC(=O)Oc1c(/C=C(\C#N)C(N)=O)[nH]c2ccccc12	2.9	n	n	n	n
CCCCNC(=O)Nc1ccc(Br)cn1	n	53	n	n	n
O=C(CCc1ccccc1)Nc1nncs1	n	59	n	n	n
O=C(CN(C(=O)CCC(=O)Nc1nccs1)C1CCCC1)NCc1ccc2c(c1)OCO2	n	n	n	n	n
NS(=O)(=O)c1ccc(NC(=O)COc2ccc(Cl)cc2)cc1	x	n	x	x	x
COc1ccc(C(=O)Nc2cc(Cl)ccc2OC(=O)c2ccc(OC)cc2)cc1	n	n	n	n	n
O=c1cc2oc3cc(O)c(O)cc3c(-c3ccccc3O)c-2cc1O	3.1	x	x	x	x
Cc1nc2sccn2c(=O)c1S(=O)(=O)N1CCN(c2cccc(Cl)c2)CC1	x	54	x	x	x
CC(C)(C)NS(=O)(=O)c1ccc(CCC(=O)NCc2ccccn2)cc1	x	n	x	x	x
COc1ccc2c(c1)C1=NN(/C(C)=C\C(C)=O)C(c3ccccc3)C1CC2 (stereo not drawn)	n	n	n	134	n
Cc1ccc(N(CC(=O)NCc2ccccc2)C(=O)c2csnn2)cc1	x	n	x	x	x
Oc1ccccc1-c1csc(-c2ccccc2)n1	n	n	n	169.5	n
O=C(Nc1cccc(Cl)c1)Nc1cccc(C(=O)O)c1	n	n	x	x	x
Cc1noc(C(=O)Nc2ccc(C#N)cc2)c1Cl	x	n	x	x	x
Cc1ccc(-c2nc(N)n(C(=O)Cc3ccccc3)n2)cc1	n	n	n	n	n
CCOc1ccccc1-c1c2cc(O)c(=O)cc-2oc2cc(O)c(O)cc12	n	x	n	n	n
CS(=O)(=O)c1nc(-c2cccs2)cc(C(F)(F)F)n1	n	n	n	n	50
Nc1nc(Cl)nc2c1ncn2[C@@H]1O[C@H](CO)[C@@H](O)[C@H]1O	5.6	89	n	n	n
CN(c1ccccc1)S(=O)(=O)c1cccc(NC(=O)c2ccc3ncsc3c2)c1	n	n	x	x	x
C/C(=N\NC(=O)CCc1ccc(S(=O)(=O)N2CCOCC2)cc1)c1ccc(Br)cc1	n	n	n	n	n
CC(C)c1c(C(=O)N/N=C/C2CC=CCC2)nnn1-c1nonc1N (stereo not drawn)	x	n	x	x	x
COc1cccc(C2c3[nH]c4ccccc4c3CCN2Cc2cccn2-c2ncccn2)c1 (stereo not drawn)	n	n	n	133	n
CSc1ccc(/C=N/Nc2cccc(C(=O)O)c2)cc1	n	x	n	n	64
O=C1C=C(NCCN2CCOCC2)C(=O)c2cnccc21	n	n	83	n	53
Nc1ncnc2c1ncn2[C@@H]1O[C@H](COP(=O)(O)O)[C@@H](O)[C@H]1O	x	83	x	x	x
SMILES	PERK inhibitor	Platelet DG rel	STAT3 inh	STAT3 activator	STAT1 blocker
CCc1ccc(NC(=O)c2onc(C)c2Cl)cc1	n	n	n	141.2	n
COc1cccc(NC(=O)COC(=O)c2ccccc2C(=O)N2CCN(c3ccccc3)CC2)c1	n	n	n	n	n
C[C@]12CS(=O)(=O)C[C@H]1SC(=S)N2c1ccccc1	4.7	n	x	x	x
CC1(C)Cc2c(cnn2-c2cccc(F)c2)C(NC(=O)CCc2cnccn2)C1 (stereo not drawn)	x	n	x	x	x
O=C(NCc1ccco1)c1ccc(COc2cc(Cl)ccc2Cl)cc1	n	n	n	n	n
O=C(CS(=O)(=O)c1ccccc1)Nc1nc2ccccc2s1	n	n	n	133	n
O=[N+]([O-])c1cc(S(=O)(=O)N2CCCC2)ccc1N/N=C/c1cccnc1	n	n	n	n	n
CC(C)OC(=O)c1cc2c(=O)[nH]c(C(Cl)(Cl)Cl)nc2o1	n	n	n	n	n
CN(C)c1nc(N)nc(-c2nc3ccccc3s2)n1	n	n	n	180	n
CCCn1c2ccccc2c2cnn(CC(=O)NC3CCCC(C)C3C)c(=O)c21 (stereo not drawn)	x	n	x	x	x
Cn1c(SCc2ccccc2Cl)nc2c1c(=O)[nH]c(=O)n2C	x	n	x	x	x
COc1ccc2[nH]c3c(=O)n(CCCCC(=O)NCCC(C)C)c(=S)[nH]c3c2c1	n	n	n	n	n
Cc1[nH]c(=O)[nH]c(=O)c1S(=O)(=O)Nc1ccc(Br)cc1F	x	n	x	x	x
CCn1cc(CN2CCc3c([nH]c4ccccc34)C2c2cccc(OC)c2)c(C)n1 (stereo not drawn)	n	n	n	133	n
O=C(O)Cn1cnc2c(=S)nc[nH]c21	3.7	n	x	x	x
Nc1ccc(Oc2cccc(Oc3ccc(N)cc3)c2)cc1	n	n	51	n	39
CCOc1ccc(C(=O)Nc2cc(C)ccn2)cc1	n	76	93	n	75
CC(C)Cn1c(N)c(C(=O)COC(=O)c2ccc(O)cc2)c(=O)n(C)c1=O	n	n	n	n	n
COc1ccc(-c2nc(NC(=O)CCNC(=O)c3ccco3)sc2C)cc1	n	n	n	n	n
Cc1cc(C)c(C#N)c(Sc2ccccc2N)n1	n	n	n	168	n
c1ccc2c(C3=NNC(=NC4CC4)SC3)c[nH]c2c1	n	55.9	n	n	n
CC(CNC(=O)CCS(=O)(=O)c1cc2c(cc1Cl)NC(=O)CO2)c1ccccc1 (stereo not drawn)	x	n	x	x	x
Cc1cccc(OCCC(=O)OCC(=O)Nc2c(C)nn(-c3ccccc3)c2C)c1	x	n	x	x	x
Cc1ccc(C)c(NC(=O)C2CCCN(c3cnccn3)C2)c1 (stereo not drawn)	x	n	x	x	x
Cc1ccc(OCCC(=O)OCC(=O)NC(=O)NC2CCCC2)cc1	x	n	x	x	x
SMILES	PERK inhibitor	Platelet DG rel	STAT3 inh	STAT3 activator	STAT1 blocker
CN(C)c1nc(Nc2ccc(Cl)cc2)nc(OCC#N)n1	n	n	n	135.5	n
C/C(=N/N=C/c1ccc(N(C)C)cc1)c1ccccc1	n	56	n	n	n
COc1cccc(CN2C(=O)C(C)N(C(=O)c3ccccc3)c3ccccc32)c1 (stereo not drawn)	x	n	x	x	x
O=C(Cc1ccccc1)Nc1ccnn1C1CCN(Cc2nccs2)CC1	x	n	x	x	x
Cc1c(C(=O)NN2CCOCC2)oc2c1ccc1ccccc12	n	n	n	n	n
N#Cc1ccccc1NC(=O)C1SC(=Nc2ccccc2)C(C(=O)Nc2ccc(Cl)cc2)=C1N (stereo not drawn)	n	n	54.5	n	55.3
COc1cccc(/C=N/NC(=S)Nc2cccc(C(=O)O)c2)c1O	n	n	66.1	n	68.1
CN1C(=O)SC(Nc2cccc3ccccc23)C1=O (stereo not drawn)	n	n	n	n	n
COc1ccccc1CNC(=O)OCc1nccnc1C(=O)Nc1ccc(Br)cn1	x	n	x	x	x
COc1cc(C2Nc3ccccc3C(=O)N2c2ccccc2)ccc1O (stereo not drawn)	n	n	n	133	n
O=C(c1ccc(F)cc1)c1cc2ccc(O)cc2oc1=O	x	73	x	x	x
CCOC1OC2C(CO)OC(n3cnc4c(N)ncnc43)C2O1 (stereo not drawn)	n	74	n	n	n
Cc1ccccc1Nc1nc(N)nc(COC(=O)[C@@H](NC(=O)c2ccccc2Cl)C(C)C)n1	x	n	x	x	x
COc1ccc(NC(=O)/C(Cl)=C(/Cl)S(=O)Cc2ccccc2)cn1 (stereo not drawn)	n	57	n	n	n
CC1(C)CC(=O)C=C(Nc2ccc(Cl)c(Br)c2)C1	x	n	x	x	x
COc1ccccc1NC(=O)CCc1c(C)[nH]c(=O)c(C#N)c1C	n	n	n	n	n
COc1ccc(C(=O)Cc2ccccc2)cc1OC	4.8	n	n	n	n
CC(=O)Oc1ccc(-c2cc3c(OC(C)=O)cc(OC(C)=O)cc3oc2=O)cc1	x	58.1	x	x	x

Screening results (PubChem BioAssay)
